Results on 3 compounds are retold here after ChEMBL document CHEMBL5038608, “Design, synthesis, and biological evaluation of novel pyrrolidinone small-molecule Formyl peptide receptor 2 agonists” (Eur J Med Chem, 2021).

Converted amounts (≈) assume the structure as drawn. The source made the active and inactive calls. No cut-off for these calls is given here.

In series [1] the target is T1, N-formyl peptide receptor 2 (Homo sapiens, UniProt P25090).
T1 sequence (P25090 whole entry): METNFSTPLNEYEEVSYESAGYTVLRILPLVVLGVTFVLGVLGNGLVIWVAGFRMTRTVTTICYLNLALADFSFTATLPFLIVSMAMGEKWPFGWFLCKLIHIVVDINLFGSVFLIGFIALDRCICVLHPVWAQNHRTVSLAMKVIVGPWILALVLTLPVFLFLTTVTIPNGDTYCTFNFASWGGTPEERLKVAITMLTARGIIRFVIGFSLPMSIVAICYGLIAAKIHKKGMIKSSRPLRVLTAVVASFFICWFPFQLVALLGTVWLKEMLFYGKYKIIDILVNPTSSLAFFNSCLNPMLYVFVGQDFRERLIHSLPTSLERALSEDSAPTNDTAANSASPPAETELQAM
Briefly: (§1) Agonist activity at FPRL1 (unknown origin) expressed in CHO-K1 cells assessed as stimulation of beta-arrestin recruitment incubated for 150 mins by beta-galactosidase based PathHunter assay. The class given is functional, cell-based. Particulars: read-out: EC50. Put shortly:
(§2)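 PathHunter CHO-K1 FPRL1 cells expressing β-gal enzyme-fragment complementation, 5000 cells/well, held overnight at 37 °C. Stimulated with half-log serial dilutions of compounds (10 mM stocks in PBS) for 150 min at 37 °C. High control was WKYMVm at 100 nM. Detection reagent added for 60 min at RT in the dark, then chemiluminescence read.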
(In general: Arrestin recruitment assays detect the binding of arrestin to an activated receptor.)

Series [2] can be described thus: Kinetic solubility of compound in PBS at pH 7.4 by UV-VIS absorption spectrophotometry analysis. The class given is physicochemical. Particulars: PBS, read-out: Kinetic_solubility. The method in brief: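 A 10 mM DMSO stock was diluted into PBS pH 7.4 at a target of 200 µM (final PBS:DMSO 98:2), in triplicate. Agitated 500 rpm for 90 min, then filtered. Filtrate diluted to PBS:DMSO 80:20 and its UV absorbance compared against a 200–6.75 µM standard series to give the concentration remaining in solution.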

Series [3] concerns the target T2, fMet-Leu-Phe receptor (Homo sapiens, UniProt P21462).
T2 sequence (P21462 whole entry): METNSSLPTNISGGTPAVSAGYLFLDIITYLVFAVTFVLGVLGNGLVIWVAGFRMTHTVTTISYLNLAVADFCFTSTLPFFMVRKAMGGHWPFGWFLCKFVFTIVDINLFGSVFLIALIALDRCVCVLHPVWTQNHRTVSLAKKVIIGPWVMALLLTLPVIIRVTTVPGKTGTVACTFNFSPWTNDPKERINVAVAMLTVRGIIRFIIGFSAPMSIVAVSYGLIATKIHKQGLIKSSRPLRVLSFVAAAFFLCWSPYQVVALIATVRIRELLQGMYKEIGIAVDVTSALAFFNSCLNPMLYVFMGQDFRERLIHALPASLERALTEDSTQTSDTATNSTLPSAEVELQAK
Briefly: Agonist activity at human FPR1 expressed in HEK293-A cells assessed as ERK phosphorylation level incubated for 5 mins by ELISA assay. The class given is functional, cell-based. Put shortly: (§3)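 HEK293A cells stably transfected with human FPR1 or FPR2, seeded at 2 × 10⁴/well and grown 48 h. Serum-starved 3 h, then stimulated 5 min with compounds in serum-free DMEM, top concentration 30 µM, 1/3 serial dilutions. Lysed in ice-cold buffer; p-ERK1/2 (pT202/Y204) measured by SimpleStep ELISA (OD). Expressed as increment over basal.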
(ELISA stands for enzyme-linked immunosorbent assay.)

Series [4] deals with T1, N-formyl peptide receptor 2. In words: Agonist activity at human FPR2 expressed in HEK293-A cells assessed as ERK phosphorylation level incubated for 5 mins by ELISA assay. The class given is functional, cell-based. Put shortly: as §3
The target in series [5] is T3, fMet-Leu-Phe receptor (Homo sapiens) (UniProt P21462).
T3 sequence (whole entry): T2 sequence (P21462 whole entry)
Briefly: Agonist activity at human FPR1 expressed in HEK293-A cells assessed as maximal ERK phosphorylation level at 30 uM incubated for 5 mins by ELISA assay. The class given is functional, cell-based. The method in brief:
(§4)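 HEK293A cells stably transfected with human FPR1 or FPR2, in DMEM with 10% FCS, seeded 2×10⁴/well and grown 48 h. Serum-starved 3 h, then stimulated 5 min with compounds in serum-free DMEM (1/3 serial dilutions from top concentration). W peptide was the positive control. Lysed in ice-cold buffer. p-ERK1/2 (pT202/Y204) measured by ELISA OD and expressed as increment over basal per receptor.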

Series [6] in a line: Distribution coefficient, logD of compound at pH 7.4 by shake flask method based LC-MS/MS analysis. The class given is physicochemical. As to conditions: octanol/water, read-out: logD. The method in brief:
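Shake-flask method: compound diluted from 10 mM DMSO stock into equal volumes of octanol and PBS, final concentration 100 µM. Shaken 12 h, then centrifuged. Both layers analysed in triplicate by LC-MS/MS (MRM, C8 UPLC). LogD = log10 of the octanol/buffer peak-area ratio.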

Series [7] in a line: Microsomal stability in human liver microsomes assessed as half life at 1 uM preincubated for 5 mins followed by NADPH regenerating system addition measured after 30 mins by LC-MS/MS analysis. As to conditions: t1/2, time 35 min. The class given is ADME, Microsome. The method in brief:
(§5)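 Human or mouse liver microsomes (0.2 mg/mL protein) with compound at 1 µM final, pre-incubated 5 min at 37 °C. Reaction started with NADPH generating solution and agitated at 37 °C, with samples quenched up to 30 min. Centrifuged; supernatant analysed in triplicate by LC-MS.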

Series [8] deals with T1, N-formyl peptide receptor 2. Briefly: Agonist activity at FPRL1 (unknown origin) expressed in CHO-K1 cells assessed as increase in calcium mobilization incubated for 2.5 hrs by cellular based FLIPR assay. The class given is functional, cell-based. As to conditions: read-out: EC50. The method in brief:
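CHO-K1 cells overexpressing hFPR2, plated at 20,000 cells/well in F-12 with 10% FBS and held overnight at 37 °C. Loaded with FLIPR Calcium 6 dye for 2 h at 37 °C, then 30 min at RT in the dark. Compounds were half-log serially diluted from 10 mM stocks in HBSS/20 mM HEPES. Cytosolic Ca2+ rise read on FLIPR Tetra. WKYMVm served as control.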
(In general: Calcium flux is commonly read through the fluorescence of an indicator in the cells.)

The nature of series [9]: Microsomal stability in mouse liver microsomes assessed as half life at 1 uM preincubated for 5 mins followed by NADPH regenerating system addition measured after 30 mins by LC-MS/MS analysis. As to conditions: t1/2, time 35 min. The class given is ADME, Microsome. Put shortly: as §5
For series [10], the target named is T4, N-formyl peptide receptor 2 (Homo sapiens) (UniProt P25090).
T4 sequence (whole entry): T1 sequence (P25090 whole entry)
Briefly: Agonist activity at FPRL1 (unknown origin) expressed in CHO-K1 cells assessed as stimulation of beta-arrestin recruitment […] incubated for 150 mins by beta-galactosidase based PathHunter assay. The class given is functional, cell-based. The method in brief: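 PathHunter CHO-K1 FPRL1 cells carry complementing β-galactosidase fragments. Plated at 5000/well, held 1 h RT, then overnight at 37 °C. Compounds were half-log serially diluted from 10 mM stocks in PBS. Stimulation 150 min at 37 °C; W-peptide (WKYMVm, 100 nM) was the high control. Detection reagent added for 60 min RT in the dark, with chemiluminescence read-out.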

Series [11] concerns the target T4, N-formyl peptide receptor 2 (Homo sapiens). In words: Agonist activity at human FPR2 expressed in HEK293-A cells assessed as maximal ERK phosphorylation level at 30 uM incubated for 5 mins by ELISA assay. The class given is functional, cell-based. Particulars: filed as agonist. The method in brief: as §4
Series [12] deals with Neutrophil. Briefly: Inhibition of cell adhesion in human Neutrophils assessed as reduction on neutrophil at 1 to 100 uM incubated for 30 mins by DAPI staining based immunofluorescence assay. Particulars: dose 1-100 µM. The class given is functional. The method in brief: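 Neutrophils isolated from healthy donor blood (Polymorphprep) and suspended in HBSS/20 mM HEPES/0.25% BSA/Ca2+, pH 7.4, at 0.5 × 10⁶/mL. Pre-incubated with agonists (final 1:5 dilution) 30 min at 37 °C. Then adhered 20 min at 37 °C on plates coated with P-selectin and ICAM-1 (1 µg/mL each), BSA-blocked. PFA-fixed and DAPI-stained; four images per well counted. 3 independent experiments × 3 technical replicates.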

A short description of series [13]: MRT(0 to t) in C57BL6 mouse at 10 mg/kg, ip. The class given is ADME, organism-based. Particulars: in vivo. The method in brief:
(§6)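 Male C57BL6 mice, single intraperitoneal dose of 10 mg/kg as a clear solution in DMSO 10%/PEG400 35%/PG 25%/water 30%. 12 mice used: 9 dosed, 3 for blank plasma. Each mouse bled three times. Plasma concentration measured at eight time points over 24 h.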

The nature of series [14]: Half life in C57BL6 mouse at 10 mg/kg, ip. The class given is ADME, organism-based. As to conditions: in vivo. Put shortly: as §6
Series [15] can be described thus: AUC (0 to t) in C57BL6 mouse at 10 mg/kg, ip. The arrangement: dose 10 mg/kg. Particulars: in vivo. The class given is ADME, organism-based.
A short description of series [16]: Cmax in C57BL6 mouse at 10 mg/kg, ip measured upto 24 hrs. Particulars: in vivo. The class given is ADME, organism-based. Further details: route intraperitoneal, dose 10 mg/kg, time <=24. Put shortly: as §6
Series [17] deals with T4, N-formyl peptide receptor 2 (Homo sapiens). Briefly: Agonist activity at FPRL1 (unknown origin) expressed in CHO-K1 cells assessed as increase in calcium mobilization […] incubated for 2.5 hrs by cellular based FLIPR assay. The class given is functional, cell-based. As to conditions: filed as agonist, time 0.067 hrs, in the assay text read “measured for 240 s” for “incubated for 2.5 hrs”. Put shortly: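 CHO-K1 cells overexpressing human FPR2 (PathHunter FPRL1 line), plated at 20,000/well in F-12 with 10% FBS and held 1 h RT, then overnight at 37 °C. Calcium 6 dye loaded 2 h at 37 °C, then 30 min RT in the dark. Compounds were half-log serially diluted from 10 mM stocks in HBSS with 20 mM HEPES. Cytosolic Ca2+ rise read on FLIPR Tetra.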

Series [18] can be described thus: Tmax in C57BL6 mouse at 10 mg/kg, ip. The class given is ADME, organism-based. As to conditions: in vivo. The method in brief:
as §6

Series [19] can be described thus: AUC (0 to infinity) in C57BL6 mouse at 10 mg/kg, ip. Particulars: in vivo. The arrangement: time infinity, route intraperitoneal, dose 10 mg/kg. The class given is ADME, organism-based.
Series [20] is described as follows: AUC extrapolated in C57BL6 mouse at 10 mg/kg, ip. The class given is ADME, organism-based. Particulars: in vivo. The method in brief: as §6
Series [21] addresses T4, N-formyl peptide receptor 2 (Homo sapiens). The series is described as §1. The class given is functional, cell-based. Put shortly: as §2

As usually defined, the EC50 is the concentration needed to bring the measured effect to its halfway point. What is called Emax is the maximal effect, on the per cent scale that the assay sets. As usually defined, the logD is the decadic logarithm of the distribution of all forms, ionised or not, between an organic phase and buffer at a given pH. Broadly, the half-life is the time in which the quantity being followed falls by half. The MRT last is the average time that molecules of a dose stay in the body. Usually AUC(0-t) stands for the area under the concentration-time curve up to a stated or last time point. Lower therefore signals low exposure. For orientation: Cmax means the peak of the concentration-time curve. In general, Tmax refers to the time from dosing to the highest level. For orientation: AUC(0-inf) means total exposure, with the tail of the curve extrapolated.

For the compound `Cc1nn(C)cc1N1CCC(NC(=O)Nc2ccc(Br)cc2)C1=O` (configuration not stated), the EC50 in [1] is 740 nM; in series [3] (hek293-a), “Not Active”; in series [4], 4880 nM; in series [8] it was 142 nM. Moreover, the solubility kinetic in series [2] worked out at 9 µM (≈ 3.53 µg/mL). In series [5], the Emax entry is “inactive”. Further, the logD in [6] came to 2.6. Also, the half-life at 1 µM in series [7] was determined as 3.05 h; in series [9] it was 2.87 h. In addition, the Emax in [10] (filed as agonist) was determined as 98%; in [11], 90%.
Consider `O=C(Nc1ccc(Br)cc1)NC1CCN(c2ccccc2)C1=O` (configuration not stated), for which the half-maximal effective concentration (EC50) in series [1] was found to be 300 nM; in series [3] (read-out: EC50) it was 1740 nM; in [4] it was 7360 nM; in series [8], 430 nM. The Activity result in series [12] is “Dose-Dependent Effect”. Besides, the MRT last in series [13] was found to be 9.2 h. Besides, the half-life in series [14] was 9.42 h. Further, in [2], the solubility kinetic stood at 15 µM (≈ 5.61 µg/mL). Further, the AUC(0-t) in [15] came out at 28600 ng·h/mL. Moreover, in series [16], the Cmax was determined as 3610 ng/mL. The Emax in series [17] came to 73%; in series [5] it was 15%; in series [11], 69%. Also, the Tmax in [18] amounted to 0.25 h. Further, the logD in [6] is > 4. The compound further displayed an AUC(0-inf) in series [19] of 35000 ng·h/mL. For the same compound, the half-life at 1 µM in series [7] and in series [9] was > 6.67 h in each case. Besides, the “%AUCextra” value in series [20] is 18.17%.
Turning to `CC(C)n1cc(N2CCC(NC(=O)Nc3ccc(Br)cc3)C2=O)cn1` (configuration not stated), the Emax entry in series [21] and in series [10] was “inactive” throughout. Also, in [2], the solubility kinetic came to 1 µM (≈ 0.406 µg/mL). Also, the pH-dependent lipophilicity (logD) in series [6] came to 3.7. Further, the figures for the half-life at 1 µM in series [7] and in series [9] were 5.37 h and 2.66 h, respectively. Besides, the EC50 in series [8] came out at 884 nM.
